Reference: ChEMBL document CHEMBL1212825, “Synthesis and structure-activity relationships of N-(2-oxo-3-oxetanyl)amides as N-acylethanolamine-hydrolyzing acid amidase inhibitors” (J Med Chem, 2010)
Active and inactive are the calls of the source. The calls are words filed in the database; no cut-off is given here.

T1: N-acylethanolamine-hydrolyzing acid amidase (Rattus norvegicus, UniProt Q5KTC7)
T1 sequence (Q5KTC7 whole entry): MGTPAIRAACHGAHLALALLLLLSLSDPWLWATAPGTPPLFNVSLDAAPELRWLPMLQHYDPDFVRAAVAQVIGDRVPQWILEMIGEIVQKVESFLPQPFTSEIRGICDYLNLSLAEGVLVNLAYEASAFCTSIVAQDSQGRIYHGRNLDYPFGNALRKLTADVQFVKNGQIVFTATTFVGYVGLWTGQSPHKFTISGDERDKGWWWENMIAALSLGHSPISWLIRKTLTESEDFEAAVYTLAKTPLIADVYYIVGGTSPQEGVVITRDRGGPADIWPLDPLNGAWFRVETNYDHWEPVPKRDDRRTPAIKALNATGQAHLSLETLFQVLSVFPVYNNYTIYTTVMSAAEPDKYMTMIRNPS

T2: N-acylethanolamine-hydrolyzing acid amidase (Rattus norvegicus) (UniProt Q5KTC7)
T2 sequence (whole entry): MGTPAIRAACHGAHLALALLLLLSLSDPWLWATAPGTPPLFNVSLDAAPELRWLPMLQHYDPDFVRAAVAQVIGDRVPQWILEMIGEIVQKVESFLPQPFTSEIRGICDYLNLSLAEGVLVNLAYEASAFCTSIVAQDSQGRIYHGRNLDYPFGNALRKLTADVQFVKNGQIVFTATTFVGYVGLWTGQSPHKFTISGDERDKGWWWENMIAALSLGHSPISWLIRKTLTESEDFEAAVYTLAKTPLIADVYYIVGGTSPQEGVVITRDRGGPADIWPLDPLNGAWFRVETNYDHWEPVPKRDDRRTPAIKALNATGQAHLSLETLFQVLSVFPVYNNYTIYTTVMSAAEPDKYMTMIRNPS


Experiments:
[1] = molecular target: T1, N-acylethanolamine-hydrolyzing acid amidase; assay: Inhibition of rat recombinant NAAA expressed in HEK293 cells after 30 mins; type: cell-based
Method in brief: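 Rat NAAA (full-length coding sequence cloned from rat brain cDNA, Flag-tagged) stably expressed in HEK293 cells, selected with G418 0.3 mg/mL. Enzyme taken as 105,000 g supernatant after freeze-thaw of the 12,000 g pellet. Incubated at 37 °C for 30 min in 50 mM sodium hydrogen phosphate pH 5.0 with 0.1% Triton X-100, 3 mM DTT and 50 μM heptadecenoylethanolamide substrate. IC50 reported.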

Mus musculus [2] = assay: Antiinflammatory activity in polyethylene sponges implanted mouse assessed as inhibition of carrageenan-induced reduction of palmitoylethanolamine level compound administered into sponges; type: functional, organism-based
Method in brief: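 Mice received subcutaneous polyethylene sponges (1 cm3, 2 per mouse) under dorsal skin. Each sponge was instilled with carrageenan 1.0% in 90 μL sterile saline plus drug or vehicle (DMSO, 10 μL/sponge), with drugs given over a range of doses. PEA measured by LC/MS.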

[3] = molecular target: T2, N-acylethanolamine-hydrolyzing acid amidase (Rattus norvegicus); assay: Inhibition of rat recombinant NAAA expressed in HEK293 cells assessed as recovered initial enzyme activity at 10 uM after 12 hrs of dialysis; values are per cent of control
Mus musculus [4] = assay: Antiinflammatory activity in polyethylene sponges implanted mouse assessed as reduction of carrageenan-induced leukocyte infiltration compound administered into sponges; type: functional, organism-based
[5] = substrate: O=C(N[C@H]1COC1=O)c1ccc(-c2ccccc2)cc1; conditions: Rattus norvegicus; HEK293; 200 nM
[6] = substrate: O=C(N[C@H]1COC1=O)c1ccc(-c2ccccc2)cc1; conditions: Rattus norvegicus; HEK293; 100 nM
[7] = substrate: O=C(N[C@H]1COC1=O)c1ccc(-c2ccccc2)cc1; conditions: Rattus norvegicus; HEK293; 100 nM; remark: listed apart in the source
[8] = substrate: O=C(N[C@H]1COC1=O)c1ccc(-c2ccccc2)cc1; conditions: Rattus norvegicus; HEK293; 200 nM; remark: listed apart in the source

Row | Molecule | IC50 [1] [nM] | also measured
1 | O=C(CCc1ccccc1)N[C@H]1COC1=O | – | Activity (Mus musculus [2]): Dose-dependent effect; residual activity [3]: 44%; Activity (Mus musculus [4]): Active
2 | O=C1OCC1CCCCc1ccccc1 (racemic) | 11000 | –
3 | O=C(N[C@H]1COC1=O)c1ccc(-c2ccccc2)cc1 | – | Activity (Mus musculus [2]): Dose-dependent effect; Activity (Mus musculus [4]): Active
4 | C[C@H]1OC(=O)[C@H]1NC(=O)CCc1ccccc1 | > 100000 | –
5 | O=C(CCc1ccccc1)NC1CCC1 | > 100000 | –
6 | O=C(N[C@H]1CCOC1=O)c1ccc2ccccc2c1 | > 100000 | –
7 | O=C(N[C@H]1COC1=O)c1ccc(C(=O)Oc2ccccc2)cc1 | 300 | –
8 | CCOC(=O)c1ccc2cc(C(=O)N[C@H]3COC3=O)ccc2c1 | 300 | –
9 | O=C(CCc1ccccc1)N[C@H]1CCOC1=O | > 100000 | –
10 | CCCCCCC(=O)N[C@H]1COC1=O | 460 | –
11 | COc1ccc2cc(C(=O)N[C@H]3COC3=O)ccc2c1 | 400 | –
12 | O=C(CCCCCCc1ccccc1)N[C@H]1COC1=O | 1500 | –
13 | C[C@@H]1OC(=O)[C@@H]1NC(=O)CCc1ccccc1 | 3200 | –
14 | O=C(CCc1ccccc1)N[C@@H](CO)C(=O)O | > 100000 | –
15 | N-acylethanolamine-hydrolyzing acid amidase (Rattus norvegicus), Q5KTC7 (protein) MGTPAIRAACHGAHLALALLLLLSLSDPWLWATAPGTPPLFNVSLDAAPELRWLPMLQHYDPDFVRAAVAQVIGDRVPQWILEMIGEIVQKVESFLPQPFTSEIRGICDYLNLSLAEGVLVNLAYEASAFCTSIVAQDSQGRIYHGRNLDYPFGNALRKLTADVQFVKNGQIVFTATTFVGYVGLWTGQSPHKFTISGDERDKGWWWENMIAALSLGHSPISWLIRKTLTESEDFEAAVYTLAKTPLIADVYYIVGGTSPQEGVVITRDRGGPADIWPLDPLNGAWFRVETNYDHWEPVPKRDDRRTPAIKALNATGQAHLSLETLFQVLSVFPVYNNYTIYTTVMSAAEPDKYMTMIRNPS | – | Vmax [5]: 6.2 nmol/min; Vmax [6]: 10.8 nmol/min; Km [7]: 129 µM; Km [8]: 156 µM

Further lines, with some results ahead:

Row | IC50 [1] [nM] | Molecule | also measured
16 | 3200 | O=C(N[C@@H]1COC1=O)c1ccc2ccccc2c1 | –
17 | 102 | CCc1ccc(C(=O)N[C@H]2COC2=O)cc1 | –
18 | 1700 | O=C(N[C@H]1COC1=O)c1ccccc1 | –
19 | 1850 | O=C(Cc1ccccc1)N[C@H]1COC1=O | –
20 | 6000 | O=C(CCc1ccccc1)N[C@@H]1COC1=O | –
21 | 160 | O=C(N[C@H]1COC1=O)c1ccc2ccccc2c1 | –
22 | 4400 | O=C(N[C@H]1COC1=O)c1cccc(-c2ccccc2)c1 | –
23 | 2960 | O=C(N[C@H]1COC1=O)OCc1ccccc1 | –
24 | 90 | O=C(N[C@H]1COC1=O)c1ccc(OCc2ccccc2)cc1 | –
25 | 50000 | O=C(N[C@H]1COC1=O)c1cccc2ccccc12 | –
